Test system: MS2 coat protein
Experiment: apparent Kd, MS2 coat protein; higher = weaker binding; RNA-MaP array
In short: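 With or without input ligand, designed RNAs transcribed on an Illumina sequencing chip from sequenced DNA templates were incubated at room temperature with fluorescently labeled MS2 coat protein at 1.5 nM to 3 μM. The buffer was Tris-HCl pH 7.5 with KCl, MgCl2, BSA, DTT, tRNA and Tween20, and incubation ran 0.8–1.5 h at the lowest and 10–20 min at the highest concentrations. Apparent Kd is reported as the median of fits to binding curves from individual clusters. Designs measured on fewer than 10 clusters are not included.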

[1] = designed as: OFF switch for flavin mononucleotide, no ligand
[2] = ligand present: flavin mononucleotide, designed as: OFF switch for flavin mononucleotide
[3] = designed as: ON switch for flavin mononucleotide, no ligand
[4] = ligand present: flavin mononucleotide, designed as: ON switch for flavin mononucleotide
[5] = designed as: ON switch for theophylline, no ligand
[6] = ligand present: theophylline, designed as: ON switch for theophylline

Sequence	apparent Kd [1]	apparent Kd [2]	other results
CGGUUACUAGGAUAUACAUGAGGAUCACCCAUGUGACCUCCCGUCACGCGUGUACUGGGUAGAAGGAGUCAGGU	24.8 nM	34.8 nM	–
ACUCUCGGCUAAGGAUAUCUCCGACUGACCAAUAGAGAAGGUAGUCGACGUGCGAUCAGACAUGAGGAUCACCCAUGUGAAAUC	–	–	apparent Kd [3]: 7.07 nM; apparent Kd [4]: 7.14 nM
AAUUUUAUGAAAGGAUAUGUGUGCUGGUCCAUCACAGAAGGUUCAAGGAGAUGGAUAUAACGACAUGAGGAUCACCCAUGUGCU	–	–	apparent Kd [3]: 32 nM; apparent Kd [4]: 22.1 nM
UCACUUGUCUAGAAGGGUCGGCACAUGAGGAUCACCCAUGUAAAUGGCUGGUUCAAAUAAUUUUGACAGGAUAUAGAGAGCACU	16.6 nM	50.4 nM	–
GCAGUCCUCCGAGGAUAUAUGACAAUUGACGUGAGAUGUUAGCACAUGAGGAUCACCCAUGUUUUAUAGAAGGCGGGAUAGGUU	–	–	apparent Kd [3]: 20.5 nM; apparent Kd [4]: 18.3 nM
AAGUCAGGAGGCGAUACCAGUUACGACAUGGCCAGUUACAUGAGGAUCACCCAUGUGCGGAACCCUUGGCAGCGCUUACAUCGCU	–	–	apparent Kd (designed as: OFF switch for theophylline, no ligand): 23.1 nM; apparent Kd (ligand present: theophylline, designed as: OFF switch for theophylline): 165 nM
AACAUGAGGAUCACCCAUGUAGGUACUUCUCGACGGCCUACAAGAAGGUGUUGUAAAGUCAAGAACAAGGAUAUUGUGAUGGCU	555 nM	371 nM	–
AUGGUGUCUUAAGGAUAUGCUCGACAUGAGGAUCACCCAUGUGCCUCGUUUUCCCAACCGAGGUCGCAGAAGGUAAGUGACGUG	–	–	apparent Kd [3]: 313 nM; apparent Kd [4]: 37 nM
ACACGCUAAGGAUAUACAUGAGGAUCACCCAUGUUAAAAGUUAAAUAGGAAUGAUACCGUAGAAGGUAGGAUGA	13.2 nM	11.4 nM	–
AUCAAGUGAGGAUAUCCGUAGACUCCUAAUCAGCGACUCAAGGAGAAGGCACAUGAGGAUCACCCAUGUUAGAU	19.6 nM	20.8 nM	–
GAUGACUUAGGAUAUCAAAUUCUCGACAUGAGGAUCACCCAUGUGUAUCCGCCAGGUUAGUGAGAAGGAAGUUGGA	91.3 nM	77.8 nM	–
GGCGCGGCAGGAUAUGGAUGACGUGACAUGAGGAUCACCCAUGUGCUUAGAUCAUUCGUACCAGAAGGGCCCGCAG	4.29 nM	4.3 nM	–
CGUCAGUAAGGAUAUACCCGCACUUAACACGAGCGUCGUCGGUAGAAGGUACAUGAGGAUCACCCAUGUAGAAA	7.84 nM	8.95 nM	–
GAGCUCCACAAGAAGGGCCGUUGCCCAUGGAAGGACGGCACAUGAGGAUCACCCAUGUUGGCAGGGCAGGAUAUUGCAUUUAUU	26 nM	82.8 nM	–
GUCUUGUAAGGAUAUGAUCAGUAGGAAAGAUGGCAGCAUCAUCAGAAGGUACAUGAGGAUCACCCAUGUUGUGA	17 nM	22.9 nM	–
AGAAAUGUAUUAGGAUAUUGGCGCGUAUUACGACAAGAAGGAAUACAUGAGGAUCACCCAUGUAACCCGCUCCGCGGUCCAUGG	101 nM	64.3 nM	–
CGCAAUUCCUGAGGAUAUUGGCAGCGACAUGAGGAUCACCCAUGUGACCAUUUGGUGUUUUGUGUCAAGAAGGCAGCCCAUGAG	44.9 nM	33.8 nM	–
GGGCGACAUGAGGAUCACCCAUGUGUCGAUACCAGUAUGAAUUUCUACCCUUGGCAGCGACGACACGGUUAUUUGUGCACUUCGA	–	–	apparent Kd [5]: 81.8 nM; apparent Kd [6]: 200 nM
CCUGAACGGGACAUGAGGAUCACCCAUGUAUGAGACUCAAAGAAGGAUAUCUUACAUACAGUUCGAGAGAAGGUCUAGCAAACG	86.5 nM	54.9 nM	–
GAAUACGUCAUGAUGAACAUGAGGAUCACCCAUGUAGUGCCUUAGGAUAUGCUACGAUUACUGCCGCAGAAGGAAGUGCAAGAA	–	–	apparent Kd [3]: 44.1 nM; apparent Kd [4]: 28.4 nM
CUUUACUGAGGAUAUACGCAGAUCUAGAUAUCGUAAUACGAACAUGAGGAUCACCCAUGUAGAAGGCAGGCCGA	12.4 nM	24.1 nM	–
CAAUGGCAGUUGCAGGAUAUUCGGCCGGACACAUGAGGAUCACCCAUGUAGGUUCUCCCAUGGAUGAAGAAGGGCACAACAGAAAC	–	–	apparent Kd [3]: 134 nM; apparent Kd [4]: 66.4 nM
UAUGUCGCCGAAGAUACCAGCCUGGCAAGCAACAUGAGGAUCACCCAUGUAAUUACUUAUGGCCCUUGGCAGCUUCAAAUAGAGC	–	–	apparent Kd [5]: 11.4 nM; apparent Kd [6]: 11.8 nM
UGUAUCUCGCAGAAGGCAGGUUAAGCAACAAACUGAGGAUAUGCGUAUACAUGAGGAUCACCCAUGUUCACUGAUCGCAAAUUC	14.8 nM	102 nM	–
UCACAACUAGGAUAUUUAGUGCUAUACAUGAGGAUCACCCAUGUCGUGUGCACUAGUACGAAAGAAGGAGUUAUCG	5.09 nM	5.21 nM	–
AAAACUAAAGUCAGGAUAUAACGAAUCGAAGAUAGAUAGAAGGGACAUGAGGAUCACCCAUGUGAGGAAGACAA	13.1 nM	11.1 nM	–

Reference: the EternaBench riboswitch data
